The subject of test [1] is Rattus norvegicus. As to the kind of experiment: Increase of Apolipoprotein A-I level in cholesterol-fed male rats at 79 mg/kg/day relative to control. The class given is functional. A digest of the protocol: (§1)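 Drug mixed into diet, fed ad libitum for 8 days to groups of six male Sprague–Dawley rats on a cholesterol diet. Serum Apo A-I measured by SDS–polyacrylamide gel electrophoresis or by rat competition ELISA. Reported as % change versus untreated controls, with significance set at p < 0.05.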

Test [2] deals with Rattus norvegicus. As to the kind of experiment: Increase of HDL level in cholesterol-fed male rats by ultracentrifugation method at 79 mg/kg/day relative to control. Format: functional. A digest of the protocol: (§2)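 Compound given in the diet, ad libitum, to groups of six male Sprague–Dawley rats on a cholesterol diet for 8 days. Serum lipoproteins were separated by classical ultracentrifugation, and HDL cholesterol was quantitated by an enzymatic colorimetric method. Results are reported as % change relative to untreated controls, with significance at p < 0.05 versus controls.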

Test [3] relates to Rattus norvegicus. Briefly: Weight gain in cholesterol-fed male rats at 79 mg/kg/day relative to control. The class given is functional. In outline:
(§3)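 Groups of six male Sprague–Dawley rats on a cholesterol diet received the compound in the diet, ad libitum, over 8 days. Body weight gain is reported as % change relative to untreated controls.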

Test [4] relates to Rattus norvegicus. Briefly: Increase of total cholesterol level in cholesterol-fed male rats at 79 mg/kg/day relative to control. Format: functional. In outline:
(§4)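 Dietary (ad libitum) dosing of groups of six male Sprague–Dawley rats on a cholesterol diet for 8 days. Serum total cholesterol was quantitated enzymatically by a colorimetric method and expressed as % change relative to untreated controls, with significance at p < 0.05.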

The test system of test [5] is Rattus norvegicus. As to the kind of experiment: Increase of HDL level in cholesterol-fed male rats by FPLC method at 79 mg/kg/day relative to control. The class given is functional. A digest of the protocol:
(§5)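 Groups of six male Sprague–Dawley rats on a cholesterol diet received drug in the diet, ad libitum, for 8 days. Serum lipoproteins separated by FPLC, adapted for robotic automation, and cholesterol quantitated enzymatically by colorimetry. HDL given as % change versus untreated controls, with significance set at p < 0.05.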

In test [6] the test system is Hamster. As to the kind of experiment: Increase of HDL cholesterol in normal-fed hamster at 52 mg/kg/day. The class given is functional, Cricetulus griseus.
Another test concerns Canis familiaris. Briefly: Increase of HDL cholesterol in normal-fed dog at 35 mg/kg/day. The class given is functional, Canis lupus familiaris.
Another test relates to Rhesus monkey. As to the kind of experiment: Increase of HDL cholesterol in chow-fed rhesus monkey at 12 mg/kg/day. Format: functional, Macaca mulatta.
In the next test the test system is Cynomolgus monkey. Briefly: Increase of HDL cholesterol in chow-fed cynomolgus monkey at 12 mg/kg/day. The class given is functional, Macaca fascicularis.
In test [7] the test system is Rattus norvegicus. Briefly: Triglyceride level in cholesterol-fed male rats at 79 mg/kg/day relative to control. The class given is functional. In outline: (§6)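 Male Sprague–Dawley rats on a cholesterol diet, in groups of six, received the compound in the diet ad libitum for 8 days. Serum triglycerides are expressed as % change relative to untreated controls, with significance at p < 0.05 versus controls.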

Test [8] concerns Rattus norvegicus. Briefly: Increase of HDL cholesterol in normal-fed rat at 80 mg/kg/day. The class given is functional.
Test [9] concerns Hamster. Briefly: Increase of HDL cholesterol in chow-fed hamster at 64 mg/kg/day. Format: functional, Cricetulus griseus.
The target of test [10] is T1, Peroxisome proliferator-activated receptor alpha (Rattus norvegicus, UniProt P37230).
T1 sequence (P37230 whole entry): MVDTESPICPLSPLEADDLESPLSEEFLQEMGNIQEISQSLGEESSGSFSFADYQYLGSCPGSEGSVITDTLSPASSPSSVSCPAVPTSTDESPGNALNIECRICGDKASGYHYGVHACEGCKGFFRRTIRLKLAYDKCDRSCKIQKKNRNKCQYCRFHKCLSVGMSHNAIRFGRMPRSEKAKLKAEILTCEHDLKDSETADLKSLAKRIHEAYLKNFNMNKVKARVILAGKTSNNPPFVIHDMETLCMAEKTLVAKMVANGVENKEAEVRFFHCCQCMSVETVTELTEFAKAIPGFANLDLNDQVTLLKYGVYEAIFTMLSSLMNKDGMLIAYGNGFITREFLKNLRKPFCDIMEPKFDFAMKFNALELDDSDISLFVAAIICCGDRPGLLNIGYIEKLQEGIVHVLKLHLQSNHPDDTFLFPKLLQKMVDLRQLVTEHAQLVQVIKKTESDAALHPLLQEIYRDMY
Briefly: Activity against PPAR-alpha.

Test [11] deals with T2, Peroxisome proliferator-activated receptor delta (Homo sapiens, UniProt Q03181).
T2 sequence (Q03181 whole entry): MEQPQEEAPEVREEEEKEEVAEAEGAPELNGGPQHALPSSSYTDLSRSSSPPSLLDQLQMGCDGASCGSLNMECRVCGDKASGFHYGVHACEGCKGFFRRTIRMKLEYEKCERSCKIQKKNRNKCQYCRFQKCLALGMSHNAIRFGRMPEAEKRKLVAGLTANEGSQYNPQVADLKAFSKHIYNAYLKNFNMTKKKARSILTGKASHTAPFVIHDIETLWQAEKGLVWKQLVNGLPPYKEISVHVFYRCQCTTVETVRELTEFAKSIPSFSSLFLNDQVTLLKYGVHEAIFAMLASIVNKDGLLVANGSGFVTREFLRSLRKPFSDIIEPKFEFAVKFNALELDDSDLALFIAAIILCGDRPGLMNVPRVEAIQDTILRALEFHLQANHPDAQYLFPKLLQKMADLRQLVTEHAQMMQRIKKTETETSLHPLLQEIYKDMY
Briefly: Activity against PPAR-delta.

Test [12] relates to Rattus norvegicus. As to the kind of experiment: Increase of Apolipoprotein A-I level in cholesterol-fed male rats at 62 mg/kg/day relative to control. The class given is functional. In outline: as §1
The subject of test [13] is Rattus norvegicus. Briefly: Weight gain in cholesterol-fed male rats at 62 mg/kg/day relative to control. Format: functional. A digest of the protocol:
as §3

For test [14], the system named is Rattus norvegicus. Briefly: Increase of HDL level in cholesterol-fed male rats by ultracentrifugation method at 62 mg/kg/day relative to control. The class given is functional. A digest of the protocol: (§7)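 Cholesterol-fed male Sprague–Dawley rats, six per group, given drug in the diet ad libitum for 8 days. Serum lipoproteins separated by classical ultracentrifugation and HDL cholesterol measured by an enzymatic colorimetric method. Expressed as % change versus untreated controls, with significance set at p < 0.05.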

Test [15] relates to Rattus norvegicus. Briefly: Increase of total cholesterol level in cholesterol-fed male rats at 62 mg/kg/day relative to control. The class given is functional. In outline:
as §4

Test [16] concerns Rattus norvegicus. As to the kind of experiment: Increase of HDL level in cholesterol-fed male rats by FPLC method at 62 mg/kg/day relative to control. The class given is functional. In outline:
as §5

Test [17] is filed under the species Rattus norvegicus. Briefly: Increase in liver enzyme Aspartate aminotransferase. The class given is functional. More on the design: concentration or dose not given beside the values.
The subject of test [18] is Rattus norvegicus. As to the kind of experiment: Triglyceride level in cholesterol-fed male rats at 62 mg/kg/day relative to control. Format: functional. A digest of the protocol:
as §6

The species entered for test [19] is Rattus norvegicus. As to the kind of experiment: Increase in liver enzyme Alkaline phosphatase. Format: functional. On the set-up: concentration or dose not given beside the values.
Test [20] relates to Rattus norvegicus. As to the kind of experiment: Increase of HDL level in cholesterol-fed male rats by ultracentrifugation method at 63 mg/kg/day relative to control. The class given is functional. A digest of the protocol: as §7
Test [21] has as its system Rattus norvegicus. Briefly: Weight gain in cholesterol-fed male rats at 63 mg/kg/day relative to control. Format: functional. In outline:
as §3

Test [22] deals with Rattus norvegicus. As to the kind of experiment: Increase of total cholesterol level in cholesterol-fed male rats at 63 mg/kg/day relative to control. The class given is functional. In outline:
as §4

For test [23], the system named is Rattus norvegicus. As to the kind of experiment: Increase of HDL level in cholesterol-fed male rats by FPLC method at 63 mg/kg/day relative to control. The class given is functional. In outline: as §5
The subject of test [24] is Rattus norvegicus. As to the kind of experiment: Increase of Apolipoprotein A-I level in cholesterol-fed male rats at 63 mg/kg/day relative to control. The class given is functional. In outline: as §1
For test [25], the system named is Rattus norvegicus. Briefly: Triglyceride level in cholesterol-fed male rats at 63 mg/kg/day relative to control. The class given is functional. A digest of the protocol: as §6
For test [26], the system named is Rattus norvegicus. As to the kind of experiment: Increase of Apolipoprotein A-I level in cholesterol-fed male rats at 77 mg/kg/day relative to control. Format: functional. A digest of the protocol:
as §1

The subject of test [27] is Rattus norvegicus. As to the kind of experiment: Increase of HDL level in cholesterol-fed male rats by ultracentrifugation method at 77 mg/kg/day relative to control. Format: functional. A digest of the protocol: as §2
In test [28] the test system is Rattus norvegicus. As to the kind of experiment: Increase of HDL level in cholesterol-fed male rats by FPLC method at 77 mg/kg/day relative to control. Format: functional. A digest of the protocol: as §5
In test [29] the test system is Rattus norvegicus. As to the kind of experiment: Weight gain in cholesterol-fed male rats at 77 mg/kg/day relative to control. Format: functional. In outline:
as §3

The test system of test [30] is Rattus norvegicus. Briefly: Increase of total cholesterol level in cholesterol-fed male rats at 77 mg/kg/day relative to control. Format: functional. In outline:
as §4

Test [31] relates to Rattus norvegicus. Briefly: Triglyceride level in cholesterol-fed male rats at 77 mg/kg/day relative to control. Format: functional. In outline: as §6

Among the data in ChEMBL document CHEMBL1148541, “Biological evaluation of 1-alkyl-3-phenylthioureas as orally active HDL-elevating agents” (Bioorg Med Chem Lett, 2006) are Activity and EC50 values, retold here.

A word on the EC50: it is the concentration at which the effect is half-maximal. On to `Cc1ccc(Cl)cc1N/C(S)=N/CC(C)C`, for which the Activity in the test on Rattus norvegicus [1] is given as 77%; in the test on Rattus norvegicus [2], 104%; with Rattus norvegicus [3], -12%; with Rattus norvegicus [4] it was -11%; with Rattus norvegicus [5], 260%; in the test on Hamster [6] it was 44%. Further, the Activity in the test with Canis familiaris is on record as 50%; with Rhesus monkey, 75%; in the test with Cynomolgus monkey it was 100%; in the test on Rattus norvegicus [7], -54%; with Rattus norvegicus [8], 75%; in the test on Hamster [9], 15%. In addition, the EC50 in [10] and in [11] was above 100 µM throughout.
For `CC[C@H]1CCCCN1/C(S)=N/c1cc(Cl)ccc1C`, the Activity is given as 39% in the test with Rattus norvegicus [12]; -88% in the test on Rattus norvegicus [13]; 124% in the test on Rattus norvegicus [14]; 126% in the test with Rattus norvegicus [15]; 404% in the test on Rattus norvegicus [16]; 85% in the test filed under Rattus norvegicus [17]. Also, the Activity in the test with Rattus norvegicus [18] is reported as -56%; in the test filed under Rattus norvegicus [19], 129%. In addition, the 50% effective concentration (EC50) in [10] and in test [11] was above 100 µM each time.
`CCC/N=C(\S)Nc1cc(C)ccc1C`: the Activity in the test with Rattus norvegicus [12] is reported as 72%; in the test with Rattus norvegicus [13], -38%; with Rattus norvegicus [14], 127%; in the test with Rattus norvegicus [15], 29%; in the test on Rattus norvegicus [16], 278%; in the test on Rattus norvegicus [18], -59%. In addition, the Activity in the test filed under Rattus norvegicus [19] came out at 75%.
For `CC[C@@H]1CCCCN1/C(S)=N/c1cc(Cl)ccc1C`, the Activity is reported as 129% in the test with Rattus norvegicus [20]; -105% in the test on Rattus norvegicus [21]; 167% with Rattus norvegicus [22]; 614% in the test on Rattus norvegicus [23]; 30% with Rattus norvegicus [24]; -54% in the test on Rattus norvegicus [25]. In addition, the Activity stood at 80% in the test listed under Rattus norvegicus [17] and 105% in the test listed under Rattus norvegicus [19]. Further, the EC50 in test [10] and in test [11] was above 100 µM in each case.
As to `Cc1ccc(Cl)cc1/N=C(\S)NCc1ccccc1`, the Activity is 27% with Rattus norvegicus [26]; 135% in the test with Rattus norvegicus [27]; 136% with Rattus norvegicus [28]; 41% with Rattus norvegicus [29]; 97% in the test on Rattus norvegicus [30]; -21% with Rattus norvegicus [31].
Take `Cc1ccc(Cl)cc1/N=C(\S)NC(C)(C)C`: the Activity in the test on Rattus norvegicus [26] is listed as 60%; with Rattus norvegicus [27], 30%; with Rattus norvegicus [28], 22%; with Rattus norvegicus [29], 9%; in the test on Rattus norvegicus [30] it was -15%; in the test on Rattus norvegicus [31], -31%.
